ChEMBL document CHEMBL1138529, “Efficacy, pharmacokinetics, and metabolism of tetrahydroquinoline inhibitors of Plasmodium falciparum protein farnesyltransferase” (Antimicrob Agents Chemother, 2007)

Key:
[1] = Permeability from apical to basolateral side in human Caco-2 cells; type: ADME, cell-based; conditions: read-out: permeability
[2] = Inhibition of Plasmodium falciparum protein farnesyltransferase by SPA method
Plasmodium falciparum = experiment: Antiplasmodial activity against Plasmodium falciparum by [3H]hypoxanthine uptake; type: functional; conditions: read-out: ED50 (the source's name)
In short: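 Asynchronous P. falciparum (3D7 or K1) in RPMI 1640 with 20% heat-inactivated human A+ plasma, 0.5% parasitemia and 0.5% hematocrit; compound serially diluted, top final 5 μM, 48 h at 37°C under 5% CO2/5% O2/90% N2, then [8-3H]hypoxanthine 0.3 μCi added for 24 h.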

Mus musculus = experiment: Toxicity in BALB/c mouse at 50 mg/kg, po; type: organism-based; parameters: dose 50 mg/kg, route oral; conditions: in vivo
Rattus norvegicus = experiment: Toxicity in Sprague-Dawley rat at 50 mg/kg, po; type: organism-based; parameters: dose 50 mg/kg, route oral; conditions: in vivo
In short: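 Female Sprague-Dawley rats, 10-12 weeks, three per group. 50 mg/kg oral gavage in 3% EtOH-7% Tween 80-90% normal saline. Saphenous vein plasma sampled over time, and animals observed for adverse reactions.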

Row | Structure (SMILES) | Papp A→B [1] [×10⁻⁶ cm/s] | IC50 [2] [nM] | EC50 (Plasmodium falciparum) [nM] | Activity (Mus musculus) | Activity (Rattus norvegicus)
1 | Cn1cncc1CN1CC(N(CC2CCN(C(=O)Nc3ccc(Br)cc3)CC2)S(=O)(=O)c2ccccn2)Cc2cc(C#N)ccc21 (stereo unspecified) | 0.6 | 0.8 | 13 | Non-toxic | Non-toxic
2 | Cn1cncc1CN1CC(N(CC2CCN(S(=O)(=O)c3ccccc3)CC2)S(=O)(=O)c2ccccn2)Cc2cc(C#N)ccc21 (stereo unspecified) | 0.1 | 0.5 | 62 | Non-toxic | Non-toxic
3 | CCCC(=O)N1CCC(CN(C2Cc3cc(C#N)ccc3N(Cc3cncn3C)C2)S(=O)(=O)c2ccccn2)CC1 (stereo unspecified) | 0.5 | 0.6 | 17 | Non-toxic | Non-toxic
4 | CC(=O)N1CCC(CN(C2Cc3cc(C#N)ccc3N(Cc3cncn3C)C2)S(=O)(=O)c2ccccn2)CC1 (stereo unspecified) | 0.5 | 0.6 | 12 | Non-toxic | Non-toxic
5 | CCNC(=O)N1CCC(CN(C2Cc3cc(C#N)ccc3N(Cc3cncn3C)C2)S(=O)(=O)c2ccccn2)CC1 (stereo unspecified) | 0.6 | 0.8 | 13 | Non-toxic | Non-toxic
6 | Cn1cncc1CN1CC(N(CC2CCN(C(=O)CC(F)(F)F)CC2)S(=O)(=O)c2ccccn2)Cc2cc(C#N)ccc21 (stereo unspecified) | 0.5 | 0.6 | 18 | Non-toxic | Non-toxic
7 | Cn1cncc1CN1CC(N(CC(=O)NC(C)(C)C)S(=O)(=O)c2cccnc2)Cc2cc(C#N)ccc21 (stereo unspecified) | – | 10 | 2.7 | – | –
8 | CN(C)C(=O)N1CCC(CN(C2Cc3cc(C#N)ccc3N(Cc3cncn3C)C2)S(=O)(=O)c2ccccn2)CC1 (stereo unspecified) | 0.6 | 0.8 | 13 | Non-toxic | Non-toxic
9 | Cn1cncc1CN1CC(N(CC2CCN(C(=O)CC(C)(C)C)CC2)S(=O)(=O)c2ccccn2)Cc2cc(C#N)ccc21 (stereo unspecified) | 0.5 | 0.6 | 16 | Non-toxic | Non-toxic
10 | Cn1cncc1CN1CC(N(CC2CCN(C(=O)C(C)(C)C)CC2)S(=O)(=O)c2ccccn2)Cc2cc(C#N)ccc21 (stereo unspecified) | 0.5 | 0.6 | 15 | Non-toxic | Non-toxic
11 | CCS(=O)(=O)N1CCC(CN(C2Cc3cc(C#N)ccc3N(Cc3cncn3C)C2)S(=O)(=O)c2ccccn2)CC1 (stereo unspecified) | 0.1 | 0.5 | 62 | Non-toxic | Non-toxic
12 | CCC(=O)N1CCC(CN(C2Cc3cc(C#N)ccc3N(Cc3cncn3C)C2)S(=O)(=O)c2ccccn2)CC1 (stereo unspecified) | 0.5 | 0.6 | 13 | Non-toxic | Non-toxic
13 | Cn1cncc1CN1CC(N(CC2CCN(C(=O)N3CCCC3)CC2)S(=O)(=O)c2ccccn2)Cc2cc(C#N)ccc21 (stereo unspecified) | 0.6 | 0.8 | 13 | Non-toxic | Non-toxic
14 | Cn1cncc1CN1CC(N(CC2CCN(C(=O)CNC(=O)OC(C)(C)C)CC2)S(=O)(=O)c2ccccn2)Cc2cc(C#N)ccc21 (stereo unspecified) | 0.5 | 0.6 | 18 | Non-toxic | Non-toxic
15 | Cn1cncc1CN1CC(N(CC2CCN(C(=O)c3ccco3)CC2)S(=O)(=O)c2ccccn2)Cc2cc(C#N)ccc21 (stereo unspecified) | 0.5 | 0.6 | 18 | Non-toxic | Non-toxic
16 | Cn1cncc1CN1CC(N(CC2CCN(C(=O)NC(C)(C)C)CC2)S(=O)(=O)c2ccccn2)Cc2cc(C#N)ccc21 (stereo unspecified) | 0.6 | 0.8 | 13 | Non-toxic | Non-toxic
17 | C=C(C)C(=O)N1CCC(CN(C2Cc3cc(C#N)ccc3N(Cc3cncn3C)C2)S(=O)(=O)c2ccccn2)CC1 (stereo unspecified) | 0.5 | 0.6 | 18 | Non-toxic | Non-toxic

Second part, led by results:

Row | Papp A→B [1] [×10⁻⁶ cm/s] | IC50 [2] [nM] | EC50 (Plasmodium falciparum) [nM] | Structure (SMILES) | Activity (Mus musculus) | Activity (Rattus norvegicus)
18 | 0.5 | 0.6 | 18 | Cn1cncc1CN1CC(N(CC2CCN(C(=O)c3cccs3)CC2)S(=O)(=O)c2ccccn2)Cc2cc(C#N)ccc21 (stereo unspecified) | Non-toxic | Non-toxic
19 | – | > 50 | > 5 | Cn1cncc1CN1CC(N(CC(=O)NC(C)(C)C)S(=O)(=O)c2ccncc2)Cc2cc(C#N)ccc21 (stereo unspecified) | – | –
20 | 0.1 | 0.5 | 62 | Cn1cnc(S(=O)(=O)N2CCC(CN(C3Cc4cc(C#N)ccc4N(Cc4cncn4C)C3)S(=O)(=O)c3ccccn3)CC2)c1 (stereo unspecified) | Non-toxic | Non-toxic
21 | 0.6 | 0.8 | 13 | Cn1cncc1CN1CC(N(CC2CCN(C(=O)N3CCCCC3)CC2)S(=O)(=O)c2ccccn2)Cc2cc(C#N)ccc21 (stereo unspecified) | Non-toxic | Non-toxic
22 | 0.6 | 0.8 | 13 | CC(C)NC(=O)N1CCC(CN(C2Cc3cc(C#N)ccc3N(Cc3cncn3C)C2)S(=O)(=O)c2ccccn2)CC1 (stereo unspecified) | Non-toxic | Non-toxic
23 | 0.5 | 0.6 | 18 | Cn1cncc1CN1CC(N(CC2CCN(C(=O)C3CCCC3)CC2)S(=O)(=O)c2ccccn2)Cc2cc(C#N)ccc21 (stereo unspecified) | Non-toxic | Non-toxic
24 | – | 1 | 85 | Cn1cncc1CN1CC(N(CC(=O)NC(C)(C)C)S(=O)(=O)c2ccccn2)Cc2cc(C#N)ccc21 (stereo unspecified) | – | –
25 | 0.5 | 0.6 | 18 | Cn1cncc1CN1CC(N(CC2CCN(C(=O)c3ccccc3)CC2)S(=O)(=O)c2ccccn2)Cc2cc(C#N)ccc21 (stereo unspecified) | Non-toxic | Non-toxic
26 | 0.5 | 0.6 | 18 | Cn1cncc1CN1CC(N(CC2CCN(C(=O)c3ccc(Cl)cc3)CC2)S(=O)(=O)c2ccccn2)Cc2cc(C#N)ccc21 (stereo unspecified) | Non-toxic | Non-toxic
27 | 0.1 | 0.5 | 62 | Cn1cncc1CN1CC(N(CC2CCN(S(C)(=O)=O)CC2)S(=O)(=O)c2ccccn2)Cc2cc(C#N)ccc21 (stereo unspecified) | Non-toxic | Non-toxic
28 | 0.5 | 0.6 | 18 | Cn1cncc1CN1CC(N(CC2CCN(C(=O)C3CC3)CC2)S(=O)(=O)c2ccccn2)Cc2cc(C#N)ccc21 (stereo unspecified) | Non-toxic | Non-toxic
29 | 0.5 | 0.6 | 14 | CC(C)C(=O)N1CCC(CN(C2Cc3cc(C#N)ccc3N(Cc3cncn3C)C2)S(=O)(=O)c2ccccn2)CC1 (stereo unspecified) | Non-toxic | Non-toxic
30 | 0.1 | 0.5 | 62 | CC(C)S(=O)(=O)N1CCC(CN(C2Cc3cc(C#N)ccc3N(Cc3cncn3C)C2)S(=O)(=O)c2ccccn2)CC1 (stereo unspecified) | Non-toxic | Non-toxic
